The target in assay [1] is Insulin-like growth factor 1 receptor (Homo sapiens, UniProt P08069). Kind of assay: Inhibition of IGFR1 by HTRF assay. The procedure, abridged:
(§1)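 Enzyme inhibition was run with ATP at its Km for each kinase. Values are averages of at least two determinations.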
A general note: Time-resolved FRET reads energy transfer from a long-lived donor to a nearby acceptor.

The target of assay [2] is Cyclin-dependent kinase 5 (Homo sapiens, UniProt Q00535). Kind of assay: Inhibition of CDK5 by HTRF assay. The gist of the method: as §1
Cyclin-dependent kinase 5, sequence (Q00535 whole entry): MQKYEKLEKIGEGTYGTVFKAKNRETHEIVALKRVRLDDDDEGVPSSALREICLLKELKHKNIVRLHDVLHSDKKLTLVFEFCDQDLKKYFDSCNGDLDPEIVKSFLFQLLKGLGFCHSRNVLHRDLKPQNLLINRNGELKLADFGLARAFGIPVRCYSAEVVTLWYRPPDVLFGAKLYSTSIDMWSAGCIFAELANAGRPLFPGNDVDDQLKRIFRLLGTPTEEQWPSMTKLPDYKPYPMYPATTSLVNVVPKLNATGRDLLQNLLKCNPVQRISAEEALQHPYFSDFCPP
Assay [3] has as its target Tyrosine-protein kinase JAK2 (Homo sapiens, UniProt O60674). Kind of assay: Inhibition of Jak2 by HTRF assay. The procedure, abridged:
as §1

Assay [4] has as its target T1, Aurora kinase A/Targeting protein for Xklp2 (Homo sapiens, UniProt O14965).
T1 sequence (O14965 whole entry): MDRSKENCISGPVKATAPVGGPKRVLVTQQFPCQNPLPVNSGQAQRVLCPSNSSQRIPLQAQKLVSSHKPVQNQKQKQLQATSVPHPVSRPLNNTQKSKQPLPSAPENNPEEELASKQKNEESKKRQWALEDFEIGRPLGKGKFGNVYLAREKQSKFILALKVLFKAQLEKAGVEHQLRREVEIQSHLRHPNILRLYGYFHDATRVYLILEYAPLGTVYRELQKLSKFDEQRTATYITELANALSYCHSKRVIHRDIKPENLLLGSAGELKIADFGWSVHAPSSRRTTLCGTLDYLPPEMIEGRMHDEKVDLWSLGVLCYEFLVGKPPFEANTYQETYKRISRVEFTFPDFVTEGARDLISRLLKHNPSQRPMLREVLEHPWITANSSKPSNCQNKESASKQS
T1 sequence (Q9ULW0 whole entry): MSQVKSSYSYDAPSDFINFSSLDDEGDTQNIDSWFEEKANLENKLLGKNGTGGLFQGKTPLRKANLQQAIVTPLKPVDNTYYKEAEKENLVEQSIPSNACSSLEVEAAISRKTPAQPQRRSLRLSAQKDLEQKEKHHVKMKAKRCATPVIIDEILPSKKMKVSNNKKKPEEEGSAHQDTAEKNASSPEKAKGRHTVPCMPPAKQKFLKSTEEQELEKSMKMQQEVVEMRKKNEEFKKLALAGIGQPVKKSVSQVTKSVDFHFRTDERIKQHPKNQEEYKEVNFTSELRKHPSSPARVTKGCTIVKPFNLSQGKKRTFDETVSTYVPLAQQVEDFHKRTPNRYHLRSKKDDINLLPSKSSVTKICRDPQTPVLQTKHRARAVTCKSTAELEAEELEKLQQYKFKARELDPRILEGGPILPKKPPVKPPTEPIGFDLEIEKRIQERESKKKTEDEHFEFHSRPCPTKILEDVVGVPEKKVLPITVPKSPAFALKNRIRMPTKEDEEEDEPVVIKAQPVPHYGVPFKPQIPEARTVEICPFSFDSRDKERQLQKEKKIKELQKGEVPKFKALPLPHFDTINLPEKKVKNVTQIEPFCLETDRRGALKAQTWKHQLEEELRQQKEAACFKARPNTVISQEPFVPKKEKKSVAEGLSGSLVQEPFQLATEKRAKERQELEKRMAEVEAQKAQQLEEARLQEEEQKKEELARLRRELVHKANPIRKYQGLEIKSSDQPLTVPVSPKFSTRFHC
Kind of assay: Inhibition of Aurora A/TPX2 (1-43) by HTRF assay. The format is protein-complex assay. The gist of the method: as §1

Assay [5] concerns the target Mitogen-activated protein kinase 9 (Homo sapiens, UniProt P45984). Kind of assay: Inhibition of JNK2 by HTRF assay. The gist of the method: as §1
In assay [6] the target is T2, Tyrosine-protein kinase ZAP-70 (Homo sapiens, UniProt P43403).
T2 sequence (P43403 whole entry): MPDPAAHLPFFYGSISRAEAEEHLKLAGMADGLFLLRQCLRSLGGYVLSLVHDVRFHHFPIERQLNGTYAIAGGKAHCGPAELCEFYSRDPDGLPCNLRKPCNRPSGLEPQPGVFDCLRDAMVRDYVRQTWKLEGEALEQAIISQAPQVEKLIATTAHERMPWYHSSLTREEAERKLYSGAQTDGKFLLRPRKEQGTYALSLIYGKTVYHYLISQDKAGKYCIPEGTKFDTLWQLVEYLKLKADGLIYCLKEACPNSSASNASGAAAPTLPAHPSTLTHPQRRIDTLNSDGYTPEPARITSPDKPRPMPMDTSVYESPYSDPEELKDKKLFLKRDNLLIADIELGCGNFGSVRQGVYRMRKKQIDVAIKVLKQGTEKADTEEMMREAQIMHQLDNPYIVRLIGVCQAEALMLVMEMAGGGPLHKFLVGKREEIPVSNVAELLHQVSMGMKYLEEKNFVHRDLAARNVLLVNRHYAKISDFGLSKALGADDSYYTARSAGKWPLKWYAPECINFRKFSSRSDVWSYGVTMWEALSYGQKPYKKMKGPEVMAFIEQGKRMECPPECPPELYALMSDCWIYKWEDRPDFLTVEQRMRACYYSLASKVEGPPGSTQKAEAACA
Kind of assay: Inhibition of Zap70 by HTRF assay. The gist of the method:
as §1

Assay [7] has as its target Mitogen-activated protein kinase 3 (Homo sapiens, UniProt P27361). Kind of assay: Inhibition of Erk1 by HTRF assay. The procedure, abridged:
as §1

In assay [8] the target is RAC-alpha serine/threonine-protein kinase (Homo sapiens, UniProt P31749). Kind of assay: Inhibition of PKBalpha by HTRF assay. The gist of the method:
as §1

Assay [9] deals with Aurora kinase B (Homo sapiens, UniProt Q96GD4). Kind of assay: Inhibition of Aurora B by HTRF assay. The gist of the method:
as §1

Aurora kinase B, sequence (Q96GD4 whole entry): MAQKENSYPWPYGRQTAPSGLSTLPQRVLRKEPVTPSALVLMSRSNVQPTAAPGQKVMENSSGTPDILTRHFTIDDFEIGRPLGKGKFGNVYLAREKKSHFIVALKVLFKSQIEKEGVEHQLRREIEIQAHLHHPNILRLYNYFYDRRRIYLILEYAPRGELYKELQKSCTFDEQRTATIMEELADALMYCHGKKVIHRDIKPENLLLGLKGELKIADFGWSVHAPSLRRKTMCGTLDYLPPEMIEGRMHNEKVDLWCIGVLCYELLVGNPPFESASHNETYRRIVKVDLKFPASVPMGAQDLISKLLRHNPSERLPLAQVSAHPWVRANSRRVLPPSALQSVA
Mitogen-activated protein kinase 9, sequence (P45984 whole entry): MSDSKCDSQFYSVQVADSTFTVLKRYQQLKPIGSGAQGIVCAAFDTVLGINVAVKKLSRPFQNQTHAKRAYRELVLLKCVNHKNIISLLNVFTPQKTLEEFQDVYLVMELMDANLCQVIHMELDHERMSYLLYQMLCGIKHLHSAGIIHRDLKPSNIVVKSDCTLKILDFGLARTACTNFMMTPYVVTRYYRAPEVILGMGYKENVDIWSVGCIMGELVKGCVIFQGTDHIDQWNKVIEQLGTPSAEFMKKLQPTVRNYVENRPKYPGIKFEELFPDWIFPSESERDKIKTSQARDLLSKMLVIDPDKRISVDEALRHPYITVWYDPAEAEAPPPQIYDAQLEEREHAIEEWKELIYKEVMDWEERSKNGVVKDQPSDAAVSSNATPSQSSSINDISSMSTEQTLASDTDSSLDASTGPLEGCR
Tyrosine-protein kinase JAK2, sequence (O60674 whole entry): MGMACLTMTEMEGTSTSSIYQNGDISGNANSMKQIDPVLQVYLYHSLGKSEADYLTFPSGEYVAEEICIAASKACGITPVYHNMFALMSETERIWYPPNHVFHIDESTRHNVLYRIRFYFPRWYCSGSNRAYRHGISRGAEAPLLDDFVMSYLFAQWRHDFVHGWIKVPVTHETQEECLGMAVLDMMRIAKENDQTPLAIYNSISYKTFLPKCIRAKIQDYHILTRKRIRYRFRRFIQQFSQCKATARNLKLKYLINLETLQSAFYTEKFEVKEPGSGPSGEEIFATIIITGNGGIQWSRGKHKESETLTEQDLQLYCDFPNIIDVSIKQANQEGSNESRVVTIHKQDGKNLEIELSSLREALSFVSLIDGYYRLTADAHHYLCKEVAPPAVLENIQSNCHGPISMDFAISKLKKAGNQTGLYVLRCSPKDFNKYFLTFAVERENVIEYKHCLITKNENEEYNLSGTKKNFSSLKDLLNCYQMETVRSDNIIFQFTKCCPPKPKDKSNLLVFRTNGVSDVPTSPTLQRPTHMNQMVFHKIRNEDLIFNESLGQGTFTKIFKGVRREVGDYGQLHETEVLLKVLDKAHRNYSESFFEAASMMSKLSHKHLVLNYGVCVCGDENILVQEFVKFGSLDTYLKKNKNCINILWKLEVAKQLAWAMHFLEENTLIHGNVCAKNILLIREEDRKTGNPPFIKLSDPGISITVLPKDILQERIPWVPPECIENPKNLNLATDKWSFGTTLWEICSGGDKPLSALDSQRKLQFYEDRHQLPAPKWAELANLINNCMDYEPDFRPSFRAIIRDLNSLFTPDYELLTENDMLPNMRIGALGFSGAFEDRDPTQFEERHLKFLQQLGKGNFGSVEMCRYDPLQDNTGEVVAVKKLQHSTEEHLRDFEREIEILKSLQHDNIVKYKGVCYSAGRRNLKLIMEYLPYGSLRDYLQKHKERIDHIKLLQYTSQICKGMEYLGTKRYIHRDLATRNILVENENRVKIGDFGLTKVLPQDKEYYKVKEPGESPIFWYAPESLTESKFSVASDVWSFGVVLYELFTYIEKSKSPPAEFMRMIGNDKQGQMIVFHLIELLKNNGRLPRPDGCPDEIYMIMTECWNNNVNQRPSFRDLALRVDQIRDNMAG
Mitogen-activated protein kinase 3, sequence (P27361 whole entry): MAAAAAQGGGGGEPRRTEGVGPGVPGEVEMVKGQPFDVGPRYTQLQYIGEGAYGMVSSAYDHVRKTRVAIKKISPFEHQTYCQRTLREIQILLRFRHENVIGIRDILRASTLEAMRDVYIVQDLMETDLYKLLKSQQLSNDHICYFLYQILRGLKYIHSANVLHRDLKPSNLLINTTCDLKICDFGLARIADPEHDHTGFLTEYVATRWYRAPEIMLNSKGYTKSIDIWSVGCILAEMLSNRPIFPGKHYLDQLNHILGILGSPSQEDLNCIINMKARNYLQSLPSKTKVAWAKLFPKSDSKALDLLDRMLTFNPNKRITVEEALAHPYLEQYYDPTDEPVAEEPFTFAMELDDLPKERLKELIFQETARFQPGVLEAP
Insulin-like growth factor 1 receptor, sequence (P08069 31-736 limits assumed): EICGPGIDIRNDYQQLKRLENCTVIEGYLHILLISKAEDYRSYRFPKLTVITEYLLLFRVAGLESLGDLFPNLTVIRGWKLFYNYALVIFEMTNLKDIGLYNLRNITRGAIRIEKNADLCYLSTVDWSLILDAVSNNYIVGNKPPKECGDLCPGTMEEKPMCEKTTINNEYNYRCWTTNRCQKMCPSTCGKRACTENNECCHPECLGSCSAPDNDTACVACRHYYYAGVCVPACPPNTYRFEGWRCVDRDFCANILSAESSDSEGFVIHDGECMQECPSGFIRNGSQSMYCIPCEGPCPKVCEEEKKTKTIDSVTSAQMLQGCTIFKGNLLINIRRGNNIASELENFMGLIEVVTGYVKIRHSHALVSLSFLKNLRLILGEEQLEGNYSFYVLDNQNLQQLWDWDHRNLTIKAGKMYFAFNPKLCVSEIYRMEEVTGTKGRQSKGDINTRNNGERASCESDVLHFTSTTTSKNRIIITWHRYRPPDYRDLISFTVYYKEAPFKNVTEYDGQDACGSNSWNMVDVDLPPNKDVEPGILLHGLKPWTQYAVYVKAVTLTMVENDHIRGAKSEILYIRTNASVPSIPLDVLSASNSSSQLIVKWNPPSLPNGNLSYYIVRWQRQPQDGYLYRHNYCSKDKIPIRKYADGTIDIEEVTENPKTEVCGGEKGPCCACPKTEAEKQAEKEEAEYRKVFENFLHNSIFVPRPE
Insulin-like growth factor 1 receptor, sequence (P08069 741-1367 limits assumed): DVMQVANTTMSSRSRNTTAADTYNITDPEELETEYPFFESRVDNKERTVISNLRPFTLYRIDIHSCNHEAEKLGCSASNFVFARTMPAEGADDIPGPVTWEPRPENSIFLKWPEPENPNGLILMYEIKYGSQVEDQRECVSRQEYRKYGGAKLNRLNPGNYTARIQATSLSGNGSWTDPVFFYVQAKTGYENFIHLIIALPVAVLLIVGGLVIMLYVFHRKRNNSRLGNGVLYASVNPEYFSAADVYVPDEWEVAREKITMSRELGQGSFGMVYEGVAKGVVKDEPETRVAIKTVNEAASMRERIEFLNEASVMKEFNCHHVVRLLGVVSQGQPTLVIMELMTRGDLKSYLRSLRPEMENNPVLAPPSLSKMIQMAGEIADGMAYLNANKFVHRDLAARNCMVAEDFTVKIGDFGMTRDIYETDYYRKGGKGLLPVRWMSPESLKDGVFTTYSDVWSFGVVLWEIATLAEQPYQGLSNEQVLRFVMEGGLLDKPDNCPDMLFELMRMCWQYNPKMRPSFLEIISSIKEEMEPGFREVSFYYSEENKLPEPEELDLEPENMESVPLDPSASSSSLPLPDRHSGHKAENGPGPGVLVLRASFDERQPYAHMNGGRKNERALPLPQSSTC
RAC-alpha serine/threonine-protein kinase, sequence (P31749 whole entry): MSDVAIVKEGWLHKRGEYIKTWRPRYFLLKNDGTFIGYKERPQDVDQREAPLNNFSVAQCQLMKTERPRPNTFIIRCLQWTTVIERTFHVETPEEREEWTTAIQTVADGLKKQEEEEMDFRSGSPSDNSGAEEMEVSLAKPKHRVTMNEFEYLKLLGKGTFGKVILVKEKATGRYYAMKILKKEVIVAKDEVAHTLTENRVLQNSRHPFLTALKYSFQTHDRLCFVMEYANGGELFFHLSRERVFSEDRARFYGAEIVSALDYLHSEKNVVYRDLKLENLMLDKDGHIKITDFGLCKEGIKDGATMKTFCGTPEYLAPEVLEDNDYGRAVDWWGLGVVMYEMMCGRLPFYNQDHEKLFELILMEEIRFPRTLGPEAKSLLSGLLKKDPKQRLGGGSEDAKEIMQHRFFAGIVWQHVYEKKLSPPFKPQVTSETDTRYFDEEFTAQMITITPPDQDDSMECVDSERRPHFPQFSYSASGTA

The term IC50 denotes the concentration that inhibits the measured activity by half. Read a high IC50 as lower potency. With `CNc1nccc(-c2cccnc2Oc2ccc(Nc3nnc(-c4ccc(F)cc4)c4ccccc34)cc2)n1`, the half-inhibitory concentration (IC50) was greater than 25 µM in assay [1]; greater than 25 µM in assay [2]; greater than 25 µM in [3]; 41 nM in assay [4]; greater than 25 µM in [5]; greater than 25 µM in assay [6]. Also, the IC50 in assay [7] was greater than 25 µM; in assay [8], greater than 25 µM; in assay [9] it was 15 nM.
For the molecule `CNc1nccc(-c2cccnc2Oc2ccc(NC(=O)c3ccccc3Nc3ccccc3)cc2)n1`, the concentration for half-maximal inhibition (IC50) is greater than 1 µM in [1]; greater than 1 µM in assay [2]; greater than 1 µM in assay [3]; 16 nM in [4]; greater than 1 µM in assay [5]; greater than 1 µM in [6]. For the same molecule, the half-inhibitory concentration (IC50) is greater than 1 µM in [7], greater than 1 µM in assay [8] and 9 nM in [9].
As to `CNc1nccc(-c2cccnc2Oc2ccc(NC(=O)c3cccc(C(F)(F)F)c3)cc2C)n1`, the IC50 in [1] was greater than 8 µM; in assay [2], greater than 8 µM; in [3] it was greater than 8 µM; in [4] it was 586 nM; in assay [5] it was greater than 8 µM; in assay [6] it was greater than 8 µM. Also, the results for the IC50 in [7], in assay [8] and in assay [9] were greater than 8 µM, greater than 8 µM and 66 nM, respectively.

(Values after ChEMBL document CHEMBL1240487, “Discovery of a potent, selective, and orally bioavailable pyridinyl-pyrimidine phthalazine aurora kinase inhibitor” (J Med Chem, 2010).)
